Compound activity deposited in PubChem by several laboratories.
In the library only some 3.6% were active in any assay of this set; here they are far more common.
Measles CPE = compounds protecting cells from measles virus cytopathic effect, primary screen, measles RdRp inhibitor project, single point, MLSMR library, absorbance; Measles virus-infected cells, CPE protection; protection (pct of control), % at 4 µM; actives 1.5% (n = 140,000); in the data active means protection mostly above about 24%, no sharp cut-off; inactive means mostly below about 26%
Yeast lifespan up = compounds extending yeast replicative lifespan, primary screen, S. cerevisiae, OD615 | S. cerevisiae growth with nicotinamide; deaD strain in restrictive glucose medium | inhibition of the nicotinamide effect, % at 10 µM | actives 0.68% (n = 130,000) | AID 775, 2007;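 active means inhibition above a set limit, placed 3 SD over the median of all compounds, cut at about 26% in these data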
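Assay system: engineered S. cerevisiae DeaD replicative-lifespan strain, galactose-grown log-phase cells; Buffer or medium: CSMM-D glucose medium, restrictive; Probe or stimulus: nicotinamide 1.5 mM; Compound: single dose 10 µM compound, 0.25% DMSO; Schedule: 4 h preincubation then 48 h treatment at 30 °C; Technique: OD615 measurement.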
RAM network inh = inhibitors of the yeast RAM network, primary screen, dse1pr::URA3 reporter, 5-FOA selection; AID 868, 2007; inhibition, % at 50 µM; S. cerevisiae dse1pr::URA3 reporter, 5-FOA growth OD615, 2 d; analog-sensitive cbk1-as2 kinase mutant strain; actives 1.8% (n = 190,000);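 active means inhibition above a set limit, 3 SD over mean compound inhibition, cut at about 8.4% in these data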;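 further: inhibition rescues growth on 5-FOA so higher OD means more RAM inhibition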
BB579 growth dn = growth inhibitors of yeast BB579 in restrictive medium, primary screen, yeast lifespan-shortening project, S. cerevisiae | AID 804, 2007 | inhibition, % at 10 µM | OD615, 48 h | actives 0.51% (n = 140,000);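 active means inhibition above a set limit, 3 SD over the mean compound inhibition, cut at about 44% in these data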
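Test system: S. cerevisiae DeaD strain BB579 yeast; Medium: restrictive CSMM-D medium; Compound: one dose, 10 µM compound with 0.25% DMSO; Incubation: 4 h cell preincubation, 48 h compound exposure, 30 °C humidified; Signal: OD at 615 nm; Benchmarks: amphotericin B at 10 µg/mL as positive control.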
Large screens that a line does not name were inactive.

O=C(OCc1ccc(F)cc1)c1ccc2c(c1)-c1ccccc1C2=O	RAM network inh 11
CCOC(=O)c1sc(NC(=O)CSc2nc3ccccc3s2)c(C(=O)OCC)c1C	Measles CPE 40
CCN(CC)C(=O)Cn1c(=O)c2ccccc2n2c(=S)sc(-c3cccc(C)c3)c12	none
FC(F)(F)c1cc(-c2ccco2)nc(-n2nc(C(F)(F)F)cc2C2CC2)n1	RAM network inh 9.1
Cc1ccc2nc(NC(=O)C3CCN(S(=O)(=O)c4cnc[nH]4)CC3)sc2c1	RAM network inh 11
COc1ccccc1N(CC(O)COc1ccccc1)S(=O)(=O)c1ccccc1 (configuration not stated)	none
Nn1c(-c2cccs2)nc2sc3c(c2c1=O)CCCC3	RAM network inh 9.0
CCOC(=O)c1c(NC(=O)CSc2nnc(-c3ccc(C)cc3)o2)sc(C(C)=O)c1C	none
COc1ccc(NC(=O)c2ccc(-c3ccc(C)c4ccccc34)o2)cc1	none
COc1ccccc1CNC(=O)c1ccccc1N	Measles CPE 37
O=C(C1=C(Nc2ccccc2)c2ccccc2S(=O)(=O)N1)c1ccccc1	Measles CPE 26
CN(C)/C=C(\C(=O)c1ccc(F)cc1F)c1nnnn1-c1ccccc1	none
CC(C)OC(=O)NCCOC(=O)Nc1ccc(Cl)cc1	none (no result: Measles CPE, Yeast lifespan up, BB579 growth dn)
COc1nc(N(CC(N)=O)S(=O)(=O)c2ccccc2)nc(C)c1Cl	Measles CPE 29 (no result: Yeast lifespan up)
Cc1cccc(OCCN2CSC(=S)N(C)C2)c1	BB579 growth dn 67.2
CCOC(=O)C1CCN(C(=O)CS(=O)Cc2nc(-c3ccc(C)cc3)oc2C)CC1 (configuration not stated)	Measles CPE 46
Nc1ncnc(Sc2ccc(Cl)cc2)c1[N+](=O)[O-]	none
Cc1ccc(-c2nc(CSc3nc4ccccc4c(=O)n3C)cs2)cc1	RAM network inh 11
O=C(CSc1nc2ccccc2o1)Nc1ccccc1N1CCOCC1	Measles CPE 48
Fc1ccc(CSc2ncnc3scc(-c4ccccc4)c23)cc1	RAM network inh 10.3
Cc1sc2nc(SCC(=O)C(C)(C)C)n(Cc3ccco3)c(=O)c2c1C	none
CC(=O)c1cccc(NC(=O)CN2C(=S)NC(C)(C)CC2C)c1 (configuration not stated)	none (no result: Measles CPE, Yeast lifespan up, BB579 growth dn)
Cc1ccc2c(c1)C1C=CCC1C(C(=O)O)N2 (configuration not stated)	RAM network inh 8.7
COC(=O)Cc1cc(=O)oc2cc(O)ccc12	none (no result: Measles CPE, Yeast lifespan up, BB579 growth dn)
CC1=NN(c2ccccc2)C(=O)C1C(=O)c1ccccc1 (configuration not stated)	Yeast lifespan up 28
CN(Cc1ccccc1)C(=S)Nc1cccnc1	none (no result: Measles CPE, Yeast lifespan up, BB579 growth dn)
COc1cc(CNCc2ccccn2)ccc1OCC(=O)NC(C)(C)C	Measles CPE 31
CCc1sc(N(C(=O)Cc2ccccc2)c2cccc(F)c2)nc1-c1ccc(C)cc1	RAM network inh 8.9
CCOc1ccc(NC(=O)Cn2nnc(C(=O)NCc3ccccc3OC)c2N)cc1	RAM network inh 9.9
COc1ccc(N)c2c1C(=O)c1ccccc1C2=O	BB579 growth dn 71
COc1ccc(/C(C)=C(\C#N)C(=O)OC(C)C)cc1OC	none (no result: Yeast lifespan up)
Cc1noc(C)c1CS(=O)(=O)c1ccc(Br)cc1	Yeast lifespan up 56
Cc1c(C(=O)N2CCN(c3ccccn3)CC2)oc2ccccc12	none
COC1=Cc2c(ccc3ccc(=O)oc23)OC1(C)C	none
O=C(Cn1cnc2c(nnn2Cc2ccc(F)cc2)c1=O)NCC1CCCO1 (configuration not stated)	none (no result: Yeast lifespan up)
N=c1sccn1CC(=O)Nc1cccc(S(=O)(=O)N2CCCCCC2)c1	none (no result: Measles CPE, Yeast lifespan up, BB579 growth dn)
COc1ccc(-c2cc(C)nc3c(-c4ccccc4)cnn23)cc1	RAM network inh 9.0 (no result: Measles CPE, Yeast lifespan up, BB579 growth dn)
O=[N+]([O-])c1cc(Oc2cccnc2)cc([N+](=O)[O-])c1	Measles CPE 55
Cc1ccc(C(=O)c2c(C)oc3c2C(=O)C(=O)c2ccccc2-3)cc1	BB579 growth dn 70
